Positions of bridges follow the written chain, without caps; N, C: chain ends. Non-standard residues stand in square brackets, D forms with d. Residues, ends and D or L forms follow the SMILES beside them. 1Nal = N[C@@H](Cc1cccc2ccccc12)C(=O)O; Lys(Me2) = CN(C)CCCC[C@H](N)C(=O)O Some results are limits rather than exact numbers.

What all share (assay type): cell-based
Assay [1] addresses T1, Sodium channel protein type 5 subunit alpha (Homo sapiens, UniProt Q14524). The assay is described as follows: Inhibition of human Nav1.5 expressed in HEK293 cells assessed as inward peak current by ion-works quattro patch clamp electrophysiology method. Put shortly: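 Stable HEK293 line expressing human NaV1.5, recorded by population patch clamp on the IonWorks Quattro.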

For assay [2], the target named is T1, Sodium channel protein type 5 subunit alpha. Description: Inhibition of human Nav1.5 expressed in HEK293 cells by whole cell patch clamp electrophysiology method. The procedure, abridged: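 Stable HEK293 line expressing human NaV1.5, recorded on the PatchXpress 7000A. Percent inhibition versus concentration was pooled from at least 10 cells, with two to three points per concentration. The pooled set was fitted with a four-parameter Hill equation to give a single IC50 curve.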
Background: In patch-clamp work, channel activity is measured electrically.

Assay [3] addresses Sodium channel protein type 9 subunit alpha (Homo sapiens, UniProt Q15858). The assay is described as follows: Inhibition of human Nav1.7 expressed in HEK293 cells assessed as inward peak current by ion-works quattro patch clamp electrophysiology method.

Sequence of Sodium channel protein type 9 subunit alpha (Q15858 whole entry): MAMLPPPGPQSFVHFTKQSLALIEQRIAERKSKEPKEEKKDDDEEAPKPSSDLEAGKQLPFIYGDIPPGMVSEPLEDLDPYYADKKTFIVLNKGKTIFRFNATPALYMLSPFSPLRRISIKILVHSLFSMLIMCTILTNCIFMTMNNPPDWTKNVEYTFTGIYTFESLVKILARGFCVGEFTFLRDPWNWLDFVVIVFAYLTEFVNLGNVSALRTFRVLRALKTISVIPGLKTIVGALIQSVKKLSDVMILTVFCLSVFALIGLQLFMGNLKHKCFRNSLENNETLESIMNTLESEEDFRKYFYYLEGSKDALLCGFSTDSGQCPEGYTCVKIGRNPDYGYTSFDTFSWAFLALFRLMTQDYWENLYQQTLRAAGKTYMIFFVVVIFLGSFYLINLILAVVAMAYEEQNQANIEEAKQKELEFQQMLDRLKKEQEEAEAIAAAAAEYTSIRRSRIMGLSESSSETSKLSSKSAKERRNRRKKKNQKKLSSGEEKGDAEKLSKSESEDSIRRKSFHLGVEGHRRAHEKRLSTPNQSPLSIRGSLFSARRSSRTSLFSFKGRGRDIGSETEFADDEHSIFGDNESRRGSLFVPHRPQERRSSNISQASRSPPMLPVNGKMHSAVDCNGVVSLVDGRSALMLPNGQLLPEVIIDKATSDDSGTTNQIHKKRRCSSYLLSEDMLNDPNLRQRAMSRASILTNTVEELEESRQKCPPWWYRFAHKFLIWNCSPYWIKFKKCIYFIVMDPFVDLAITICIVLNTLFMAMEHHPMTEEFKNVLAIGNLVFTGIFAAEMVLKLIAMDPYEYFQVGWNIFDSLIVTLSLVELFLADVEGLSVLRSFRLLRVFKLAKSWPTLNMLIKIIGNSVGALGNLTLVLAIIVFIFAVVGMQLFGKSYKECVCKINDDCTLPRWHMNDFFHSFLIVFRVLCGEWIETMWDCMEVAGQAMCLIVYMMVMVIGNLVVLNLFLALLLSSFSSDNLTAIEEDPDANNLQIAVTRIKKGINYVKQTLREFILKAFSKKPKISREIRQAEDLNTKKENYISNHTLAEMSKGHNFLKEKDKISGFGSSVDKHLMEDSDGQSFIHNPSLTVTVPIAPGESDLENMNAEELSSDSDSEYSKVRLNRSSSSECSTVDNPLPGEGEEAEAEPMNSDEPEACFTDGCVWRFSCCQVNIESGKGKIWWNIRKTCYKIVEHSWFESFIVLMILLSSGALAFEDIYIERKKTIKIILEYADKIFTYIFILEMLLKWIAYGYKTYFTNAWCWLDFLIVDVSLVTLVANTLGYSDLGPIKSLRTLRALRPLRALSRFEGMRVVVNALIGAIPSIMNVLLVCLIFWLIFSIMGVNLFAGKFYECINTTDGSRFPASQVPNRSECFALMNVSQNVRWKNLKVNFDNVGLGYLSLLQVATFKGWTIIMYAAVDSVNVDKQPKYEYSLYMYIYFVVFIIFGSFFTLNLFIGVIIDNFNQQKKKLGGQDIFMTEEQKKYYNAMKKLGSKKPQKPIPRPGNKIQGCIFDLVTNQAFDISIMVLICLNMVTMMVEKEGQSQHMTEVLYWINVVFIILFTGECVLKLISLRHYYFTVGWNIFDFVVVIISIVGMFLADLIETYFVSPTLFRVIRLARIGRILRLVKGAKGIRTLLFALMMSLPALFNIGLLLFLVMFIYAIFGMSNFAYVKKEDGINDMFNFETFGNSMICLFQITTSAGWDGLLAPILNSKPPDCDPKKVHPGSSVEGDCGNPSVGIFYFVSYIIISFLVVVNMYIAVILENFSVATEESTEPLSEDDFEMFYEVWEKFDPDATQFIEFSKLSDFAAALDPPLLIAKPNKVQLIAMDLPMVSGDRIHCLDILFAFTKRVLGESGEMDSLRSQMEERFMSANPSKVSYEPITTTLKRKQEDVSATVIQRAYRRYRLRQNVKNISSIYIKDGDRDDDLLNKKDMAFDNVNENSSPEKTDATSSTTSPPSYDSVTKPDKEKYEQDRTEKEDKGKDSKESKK
T1 sequence (Q14524 whole entry): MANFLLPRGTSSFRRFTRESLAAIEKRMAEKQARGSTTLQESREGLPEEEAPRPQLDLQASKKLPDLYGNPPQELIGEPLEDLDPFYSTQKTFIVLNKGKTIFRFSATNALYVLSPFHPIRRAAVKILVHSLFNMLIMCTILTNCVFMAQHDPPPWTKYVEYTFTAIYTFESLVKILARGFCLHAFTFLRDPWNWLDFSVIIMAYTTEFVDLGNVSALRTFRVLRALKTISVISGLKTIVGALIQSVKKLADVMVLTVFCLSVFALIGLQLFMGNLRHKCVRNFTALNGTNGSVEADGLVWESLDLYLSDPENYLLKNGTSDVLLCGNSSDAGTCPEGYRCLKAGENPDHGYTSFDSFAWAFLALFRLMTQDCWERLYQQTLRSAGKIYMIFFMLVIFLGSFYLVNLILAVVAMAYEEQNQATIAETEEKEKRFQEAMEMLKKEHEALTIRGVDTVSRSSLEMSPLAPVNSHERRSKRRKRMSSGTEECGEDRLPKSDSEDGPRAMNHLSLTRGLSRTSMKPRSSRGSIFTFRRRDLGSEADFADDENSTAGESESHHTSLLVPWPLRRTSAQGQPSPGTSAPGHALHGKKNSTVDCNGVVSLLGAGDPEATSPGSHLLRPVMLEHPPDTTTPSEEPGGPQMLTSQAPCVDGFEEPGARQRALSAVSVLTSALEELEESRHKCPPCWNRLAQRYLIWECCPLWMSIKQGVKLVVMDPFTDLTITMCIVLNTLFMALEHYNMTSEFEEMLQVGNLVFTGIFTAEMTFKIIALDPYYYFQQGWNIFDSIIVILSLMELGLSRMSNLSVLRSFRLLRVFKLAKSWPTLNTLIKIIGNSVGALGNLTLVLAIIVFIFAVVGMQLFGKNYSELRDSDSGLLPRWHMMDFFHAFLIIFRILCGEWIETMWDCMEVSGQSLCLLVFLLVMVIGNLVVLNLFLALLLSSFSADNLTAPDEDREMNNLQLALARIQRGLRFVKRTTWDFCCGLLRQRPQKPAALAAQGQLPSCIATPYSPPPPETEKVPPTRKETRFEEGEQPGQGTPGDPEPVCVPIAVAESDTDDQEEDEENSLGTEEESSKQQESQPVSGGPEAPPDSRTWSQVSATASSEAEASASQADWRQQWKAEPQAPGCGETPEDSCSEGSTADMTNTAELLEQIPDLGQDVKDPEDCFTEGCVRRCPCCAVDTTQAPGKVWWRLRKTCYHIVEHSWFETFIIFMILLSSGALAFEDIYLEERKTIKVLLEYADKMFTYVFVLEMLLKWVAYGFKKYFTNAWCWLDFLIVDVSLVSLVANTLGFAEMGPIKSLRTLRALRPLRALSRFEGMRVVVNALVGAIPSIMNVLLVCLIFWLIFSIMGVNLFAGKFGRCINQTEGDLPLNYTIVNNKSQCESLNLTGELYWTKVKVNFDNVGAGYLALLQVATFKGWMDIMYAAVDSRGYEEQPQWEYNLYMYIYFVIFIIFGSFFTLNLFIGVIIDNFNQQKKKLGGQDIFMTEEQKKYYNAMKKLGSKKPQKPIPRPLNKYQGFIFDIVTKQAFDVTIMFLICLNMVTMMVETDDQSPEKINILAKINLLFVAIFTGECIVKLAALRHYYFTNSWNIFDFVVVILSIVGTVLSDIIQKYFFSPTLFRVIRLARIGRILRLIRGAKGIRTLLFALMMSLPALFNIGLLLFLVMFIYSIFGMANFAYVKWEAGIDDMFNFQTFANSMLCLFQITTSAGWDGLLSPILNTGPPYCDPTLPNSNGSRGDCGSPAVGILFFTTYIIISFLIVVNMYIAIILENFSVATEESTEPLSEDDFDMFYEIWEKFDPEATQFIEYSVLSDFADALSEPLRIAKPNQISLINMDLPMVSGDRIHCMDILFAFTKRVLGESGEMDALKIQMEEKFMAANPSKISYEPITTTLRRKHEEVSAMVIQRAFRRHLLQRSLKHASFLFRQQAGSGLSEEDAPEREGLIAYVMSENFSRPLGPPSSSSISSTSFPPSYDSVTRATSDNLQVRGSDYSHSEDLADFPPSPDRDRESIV

Consider `CC[C@H](C)[C@@H]1NC(=O)[C@@H]2CSSC[C@@H]3NC(=O)[C@H](C(C)C)NC(=O)[C@H](CC(C)C)NC(=O)[C@H](CC(N)=O)NC(=O)[C@@H]4CCCN4C(=O)[C@H](CCCCN(C)C)NC(=O)[C@H](CSSC[C@H](NC(=O)[C@@H](N)CC(=O)O)C(=O)N[C@@H](CC(C)C)C(=O)NCC(=O)N[C@@H](Cc4ccccc4)C(=O)N[C@@H](CCSC)C(=O)N[C@@H](CCCNC(=N)N)C(=O)N[C@@H](CCCCN)C(=O)N2)NC(=O)[C@H](CSSC[C@@H](C(=O)N[C@@H](CCCCN)C(=O)N[C@@H](Cc2ccc(O)cc2)C(=O)N[C@H](C(=O)N[C@@H](Cc2ccccc2)C(N)=O)C(C)C)NC(=O)[C@H](Cc2c[nH]c4ccccc24)NC(=O)[C@H](CCCCN)NC(=O)[C@H](Cc2cnc[nH]2)NC(=O)[C@H]([C@@H](C)O)NC(=O)[C@H](CCCNC(=N)N)NC(=O)[C@H](CO)NC3=O)NC(=O)[C@H](CCCCN)NC(=O)[C@H](CC(=O)O)NC(=O)[C@H](CC(N)=O)NC(=O)[C@H](CC(=O)O)NC(=O)[C@@H]2CCCN2C1=O` (H-DCLGFMRKCIPDNDKCC[Lys(Me2)]PNLVCSRTHKWCKYVF-NH2; disulfide 2-17, 9-23, 16-30), for which the half-maximal inhibitory concentration (IC50) in assay [1] is over 5 µM; in assay [2] it was over 10 µM.
The corresponding values for `CC[C@H](C)[C@@H]1NC(=O)[C@@H]2CSSC[C@@H]3NC(=O)[C@H](C(C)C)NC(=O)[C@H](CC(C)C)NC(=O)[C@H](CC(N)=O)NC(=O)[C@@H]4CCCN4C(=O)[C@H](CCCN/C(=N/C)NC)NC(=O)[C@H](CSSC[C@H](NC(=O)[C@@H](N)CC(=O)O)C(=O)N[C@@H](CC(C)C)C(=O)NCC(=O)N[C@@H](Cc4ccccc4)C(=O)N[C@@H](CCSC)C(=O)N[C@@H](CCCNC(=N)N)C(=O)N[C@@H](CCCCN)C(=O)N2)NC(=O)[C@H](CSSC[C@@H](C(=O)N[C@@H](CCCCN)C(=O)N[C@@H](Cc2ccc(O)cc2)C(=O)N[C@H](C(=O)N[C@@H](Cc2ccccc2)C(N)=O)C(C)C)NC(=O)[C@H](Cc2c[nH]c4ccccc24)NC(=O)[C@H](CCCCN)NC(=O)[C@H](Cc2cnc[nH]2)NC(=O)[C@H]([C@@H](C)O)NC(=O)[C@H](CCCNC(=N)N)NC(=O)[C@H](CO)NC3=O)NC(=O)[C@H](CCCCN)NC(=O)[C@H](CC(=O)O)NC(=O)[C@H](CC(N)=O)NC(=O)[C@H](CC(=O)O)NC(=O)[C@@H]2CCCN2C1=O` are over 5 µM and over 10 µM.
The like results for `CC[C@H](C)[C@@H]1NC(=O)[C@@H]2CSSC[C@@H]3NC(=O)[C@H](C(C)C)NC(=O)[C@H](CC(C)C)NC(=O)[C@H](CC(N)=O)NC(=O)[C@@H]4CCCN4C(=O)[C@H](CCCNC(=N)N)NC(=O)[C@H](CSSC[C@H](NC(=O)[C@H](CC(=O)O)NC(C)=O)C(=O)N[C@@H](CC(C)C)C(=O)NCC(=O)N[C@@H](Cc4ccccc4)C(=O)N[C@@H](CCSC)C(=O)N[C@@H](CCCNC(=N)N)C(=O)N[C@@H](CCCCN)C(=O)N2)NC(=O)[C@H](CSSC[C@@H](C(=O)N[C@@H](CCCCN)C(=O)N[C@@H](Cc2ccc(O)cc2)C(=O)N[C@H](C(=O)N[C@@H](Cc2ccccc2)C(N)=O)C(C)C)NC(=O)[C@H](Cc2c[nH]c4ccccc24)NC(=O)[C@H](CCCCN)NC(=O)[C@H](Cc2cnc[nH]2)NC(=O)[C@H]([C@@H](C)O)NC(=O)[C@H](CCCNC(=N)N)NC(=O)[C@H](CO)NC3=O)NC(=O)[C@H](CCCCN)NC(=O)[C@H](CC(=O)O)NC(=O)[C@H](CC(N)=O)NC(=O)[C@H](CC(=O)O)NC(=O)[C@@H]2CCCN2C1=O` were, in that order, over 5 µM and over 10 µM.
Take `CC[C@H](C)[C@@H]1NC(=O)[C@@H]2CSSC[C@@H]3NC(=O)[C@H](C(C)C)NC(=O)[C@H](CC(C)C)NC(=O)[C@H](CC(N)=O)NC(=O)[C@@H]4CCCN4C(=O)[C@H](CCCNC(=N)N)NC(=O)[C@H](CSSC[C@H](NC(=O)[C@@H](N)CC(=O)O)C(=O)N[C@@H](CC(C)C)C(=O)NCC(=O)N[C@@H](Cc4ccccc4)C(=O)N[C@@H](CCSC)C(=O)N[C@@H](CCCNC(=N)N)C(=O)N[C@@H](CCCCN)C(=O)N2)NC(=O)[C@H](CSSC[C@@H](C(=O)N[C@@H](CCCCN)C(=O)N[C@@H](Cc2ccc(O)cc2)C(=O)N[C@H](C(=O)N[C@@H](Cc2ccccc2)C(N)=O)C(C)C)NC(=O)[C@H](Cc2cccc4ccccc24)NC(=O)[C@H](CCCCN)NC(=O)[C@H](Cc2cnc[nH]2)NC(=O)[C@H]([C@@H](C)O)NC(=O)[C@H](CCCNC(=N)N)NC(=O)[C@H](CO)NC3=O)NC(=O)[C@H](CCCCN)NC(=O)[C@H](CC(=O)O)NC(=O)[C@H](CC(N)=O)NC(=O)[C@H](CC(=O)O)NC(=O)[C@@H]2CCCN2C1=O` (H-DCLGFMRKCIPDNDKCCRPNLVCSRTHK[1Nal]CKYVF-NH2; disulfide 2-17, 9-23, 16-30): the half-inhibitory concentration (IC50) was over 5 µM in assay [1] and over 10 µM in assay [2].
The like results for `CC[C@H](C)[C@@H]1NC(=O)[C@@H]2CSSC[C@@H]3NC(=O)[C@H](C(C)C)NC(=O)[C@H](CC(C)C)NC(=O)[C@H](CC(N)=O)NC(=O)[C@@H]4CCCN4C(=O)[C@H](CCCNC(=N)N)NC(=O)[C@H](CSSC[C@H](NC(=O)[C@@H](N)CC(=O)O)C(=O)N[C@@H](CC(C)C)C(=O)NCC(=O)N[C@@H](Cc4ccccc4)C(=O)N[C@@H](CCSC)C(=O)N[C@@H](CCCNC(=N)N)C(=O)N[C@@H](CCCCN)C(=O)N2)NC(=O)[C@H](CSSC[C@@H](C(=O)N[C@@H](CCCCN)C(=O)N[C@@H](Cc2ccc(O)cc2)C(=O)N[C@H](C(=O)N[C@@H](Cc2ccccc2)C(=O)O)C(C)C)NC(=O)[C@H](Cc2c[nH]c4ccccc24)NC(=O)[C@H](CCCCN)NC(=O)[C@H](Cc2cnc[nH]2)NC(=O)[C@H]([C@@H](C)O)NC(=O)[C@H](CCCNC(=N)N)NC(=O)[C@H](CO)NC3=O)NC(=O)[C@H](CCCCN)NC(=O)[C@H](CC(=O)O)NC(=O)[C@H](CC(N)=O)NC(=O)[C@H](CC(=O)O)NC(=O)[C@@H]2CCCN2C1=O` (stereo in doubt) were, in that order, over 5 µM and over 10 µM.
As for `CC[C@H](C)[C@@H]1NC(=O)[C@@H]2CSSC[C@@H]3NC(=O)[C@H](C(C)C)NC(=O)[C@H](CC(C)C)NC(=O)[C@H](CC(N)=O)NC(=O)[C@@H]4CCCN4C(=O)[C@H](CCCNC(=N)N)NC(=O)[C@H](CSSC[C@H](NC(=O)[C@@H](N)Cc4cccc5ccccc45)C(=O)N[C@@H](CC(C)C)C(=O)NCC(=O)N[C@@H](Cc4ccccc4)C(=O)N[C@@H](CCSC)C(=O)N[C@@H](CCCNC(=N)N)C(=O)N[C@@H](CCCCN)C(=O)N2)NC(=O)[C@H](CSSC[C@@H](C(=O)N[C@@H](CCCCN)C(=O)N[C@@H](Cc2ccc(O)cc2)C(=O)N[C@H](C(=O)N[C@@H](Cc2ccccc2)C(N)=O)C(C)C)NC(=O)[C@H](Cc2c[nH]c4ccccc24)NC(=O)[C@H](CCCCN)NC(=O)[C@H](Cc2c[nH]cn2)NC(=O)[C@H]([C@@H](C)O)NC(=O)[C@H](CCCNC(=N)N)NC(=O)[C@H](CO)NC3=O)NC(=O)[C@H](CCCCN)NC(=O)[C@H](CC(=O)O)NC(=O)[C@H](CC(N)=O)NC(=O)[C@H](CC(=O)O)NC(=O)[C@@H]2CCCN2C1=O` (H-[1Nal]CLGFMRKCIPDNDKCCRPNLVCSRTHKWCKYVF-NH2; disulfide 2-17, 9-23, 16-30), the figures for the IC50 in assay [3] and in assay [1] were 0.1 µM and over 5 µM, respectively.
For the compound `CC[C@H](C)[C@@H]1NC(=O)[C@@H]2CSSC[C@@H]3NC(=O)[C@H](C(C)C)NC(=O)[C@H](CC(C)C)NC(=O)[C@H](CC(N)=O)NC(=O)[C@@H]4CCCN4C(=O)[C@H](CCCNC(=N)N)NC(=O)[C@H](CSSC[C@H](NC(=O)[C@@H](N)CC(=O)O)C(=O)N[C@@H](CC(C)C)C(=O)NCC(=O)N[C@@H](Cc4ccccc4)C(=O)N[C@@H](CCSC)C(=O)N[C@@H](CCCNC(=N)N)C(=O)N[C@@H](CCCCN)C(=O)N2)NC(=O)[C@H](CSSC[C@@H](C(=O)N[C@@H](CCCCN)C(=O)N[C@@H](Cc2ccc(O)cc2)C(=O)N[C@H](C(=O)N[C@@H](Cc2ccccc2)C(N)=O)C(C)C)NC(=O)[C@H](Cc2c[nH]c4ccccc24)NC(=O)[C@H](CCCCN)NC(=O)[C@H](Cc2cnc[nH]2)NC(=O)[C@H](Cc2c[nH]c4ccccc24)NC(=O)[C@H](CCCNC(=N)N)NC(=O)[C@H](CO)NC3=O)NC(=O)[C@H](CCCCN)NC(=O)[C@H](CC(=O)O)NC(=O)[C@H](CC(N)=O)NC(=O)[C@H](CC(=O)O)NC(=O)[C@@H]2CCCN2C1=O` (H-DCLGFMRKCIPDNDKCCRPNLVCSRWHKWCKYVF-NH2; disulfide 2-17, 9-23, 16-30), the figures for the IC50 in assay [3] and in assay [1] were 0.05 µM and 3.6 µM, respectively.
The corresponding values for `CC[C@H](C)[C@@H]1NC(=O)[C@@H]2CSSC[C@@H]3NC(=O)[C@H](C(C)C)NC(=O)[C@H](Cc4cccc5ccccc45)NC(=O)[C@H](CC(N)=O)NC(=O)[C@@H]4CCCN4C(=O)[C@H](CCCNC(=N)N)NC(=O)[C@H](CSSC[C@H](NC(=O)[C@@H](N)CC(=O)O)C(=O)N[C@@H](CC(C)C)C(=O)NCC(=O)N[C@@H](Cc4ccccc4)C(=O)N[C@@H](CCSC)C(=O)N[C@@H](CCCNC(=N)N)C(=O)N[C@@H](CCCCN)C(=O)N2)NC(=O)[C@H](CSSC[C@@H](C(=O)N[C@@H](CCCCN)C(=O)N[C@@H](Cc2ccc(O)cc2)C(=O)N[C@H](C(=O)N[C@@H](Cc2ccccc2)C(N)=O)C(C)C)NC(=O)[C@H](Cc2c[nH]c4ccccc24)NC(=O)[C@H](CCCCN)NC(=O)[C@H](Cc2c[nH]cn2)NC(=O)[C@H]([C@@H](C)O)NC(=O)[C@H](CCCNC(=N)N)NC(=O)[C@H](CO)NC3=O)NC(=O)[C@H](CCCCN)NC(=O)[C@H](CC(=O)O)NC(=O)[C@H](CC(N)=O)NC(=O)[C@H](CC(=O)O)NC(=O)[C@@H]2CCCN2C1=O` (H-DCLGFMRKCIPDNDKCCRPN[1Nal]VCSRTHKWCKYVF-NH2; disulfide 2-17, 9-23, 16-30) are 0.09 µM and over 5 µM.

By IC50 is commonly meant the point on the concentration scale where inhibition reaches its midpoint.

For the origin of these results see ChEMBL document CHEMBL3797186, “Single Residue Substitutions That Confer Voltage-Gated Sodium Ion Channel Subtype Selectivity in the NaV1.7 Inhibitory Peptide GpTx-1” (J Med Chem, 2016).
